Measurements: ChEMBL document CHEMBL4325842, “Design, synthesis, and biological evaluation of novel aminopyrimidinylisoindolines as AXL kinase inhibitors” (Bioorg Med Chem Lett, 2018)

Experiments:
OVCAR-3 = experiment: Antiproliferative activity against human OVCAR3 cells after 2 days by spectrophotometric analysis; type: functional; settings: OVCAR-3, 48 h
Method in brief: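 Cells from ATCC were kept in RPMI 1640 with 5% FBS. They were exposed to graded concentrations in DMSO/RPMI for 48 h at 37 C under 5% CO2, then fixed with 50% trichloroacetic acid. Cellular protein was read at 540 nm at time zero and at 48 h, with and without compound. TGI (100% growth inhibition) was taken from the concentration-response curve.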

[1] = target: Homeodomain-interacting protein kinase 1 (Homo sapiens) (UniProt Q86Z02); experiment: Inhibition of human HIPK1 at 10 uM using MBP as substrate by [gamma-33P]-ATP assay relative to control
Method in brief: (§1)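 Commercial kinase panel screen at a single concentration of 10 μM. % inhibition was calculated as 100 minus % activity.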

[2] = target: Dual specificity mitogen-activated protein kinase kinase 1 (Homo sapiens) (UniProt Q02750); experiment: Inhibition of human MEK1 at 10 uM using ERK2 (K52R) as substrate by [gamma-33P]-ATP assay relative to control; method in brief: as §1
[3] = target: Serine/threonine-protein kinase B-raf (Homo sapiens) (UniProt P15056); experiment: Inhibition of human BRAF at 10 uM using MEK1 (K97R) as substrate by [gamma-33P]-ATP assay relative to control; method in brief: as §1
[4] = target: Angiopoietin-1 receptor (Homo sapiens) (UniProt Q02763); experiment: Inhibition of human TIE2 at 10 uM using poly[Glu:Tyr] (4:1) as substrate by [gamma-33P]-ATP assay relative to control
Method in brief: (§2)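 Kinase-panel profiling (50 oncogenic kinases) run by an outside contract service. The test compound was tested at a single concentration of 10 μM. Percent inhibition was calculated as 100 minus % remaining activity.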

[5] = target: Muscle, skeletal receptor tyrosine-protein kinase (Homo sapiens) (UniProt O15146); experiment: Inhibition of human MUSK at 10 uM using MBP as substrate by [gamma-33P]-ATP assay relative to control; method in brief: as §1
[6] = target: Tyrosine-protein kinase Fyn (Homo sapiens) (UniProt P06241); experiment: Inhibition of human FYN at 10 uM using poly[Glu:Tyr] (4:1) as substrate by [gamma-33P]-ATP assay relative to control; method in brief: as §1
[7] = target: Hepatocyte growth factor receptor (Homo sapiens) (UniProt P08581); experiment: Inhibition of human c-MET at 10 uM using KKKSPGEYVNIEFG as substrate by [gamma-33P]-ATP assay relative to control; method in brief: as §2
HT-1080 = experiment: Antiproliferative activity against human HT1080 cells after 2 days by spectrophotometric analysis; type: functional; settings: HT-1080, 48 h
[8] = target: Casein kinase I isoform epsilon (Homo sapiens) (UniProt P49674); experiment: Inhibition of human CK1 epsilon at 10 uM using KRRRAL[pS]VASLPGL as substrate by [gamma-33P]-ATP assay relative to control; method in brief: as §1
[9] = target: Epidermal growth factor receptor (Homo sapiens) (UniProt P00533); experiment: Inhibition of human EGFR at 10 uM using poly[Glu:Tyr] (4:1) as substrate by [gamma-33P]-ATP assay relative to control; method in brief: as §1
[10] = target: Tyrosine-protein kinase receptor UFO (Homo sapiens) (UniProt P30530); experiment: Inhibition of human AXL at 10 uM using EAIYAAPFAKKK as substrate by [gamma-33P]-ATP assay relative to control; method in brief: as §1
[11] = target: Proto-oncogene tyrosine-protein kinase Src (Homo sapiens) (UniProt P12931); experiment: Inhibition of human c-SRC at 10 uM using poly[Glu:Tyr] (4:1) as substrate by [gamma-33P]-ATP assay relative to control; method in brief: as §2
[12] = target: DNA-dependent protein kinase catalytic subunit (Homo sapiens) (UniProt P78527); experiment: Inhibition of human DNA-PK at 10 uM using EPPLSQEAFADLWKK as substrate by [gamma-33P]-ATP assay relative to control; method in brief: as §1
A549 = experiment: Antiproliferative activity against human A549 cells after 2 days by spectrophotometric analysis; type: functional; settings: A549, 48 h
[13] = target: Protein kinase C alpha type (Homo sapiens) (UniProt P17252); experiment: Inhibition of human PKCalpha at 10 uM using ERMRPRKRQGSVRRRV as substrate by [gamma-33P]-ATP assay relative to control; method in brief: as §2
[14] = target: Macrophage-stimulating protein receptor (Homo sapiens) (UniProt Q04912); experiment: Inhibition of human RON at 10 uM using KKSRGDYMTMQIG as substrate by [gamma-33P]-ATP assay relative to control; method in brief: as §2
[15] = target: Tyrosine-protein kinase Mer (Homo sapiens) (UniProt Q12866); experiment: Inhibition of human MER at 10 uM using poly[Glu:Tyr] (4:1) as substrate by [gamma-33P]-ATP assay relative to control; method in brief: as §1
NOMO-1 = experiment: Antiproliferative activity against human NOMO1 cells after 2 days by spectrophotometric analysis; type: functional; settings: NOMO-1, 48 h
A-375 = experiment: Antiproliferative activity against human A375 cells after 2 days by spectrophotometric analysis; type: functional; settings: A-375, 48 h
[16] = target: Receptor-type tyrosine-protein kinase FLT3 (Homo sapiens, UniProt P36888); experiment: Inhibition of human FLT3 using EAIYAAPFAKKK as substrate by [gamma-33P]-ATP assay
[17] = target: Aurora kinase A (Homo sapiens) (UniProt O14965); experiment: Inhibition of human AuroraA at 10 uM using [H-LRRASLG] as substrate by [gamma-33P]-ATP assay relative to control; method in brief: as §1
[18] = target: Tyrosine-protein kinase Lck (Homo sapiens) (UniProt P06239); experiment: Inhibition of human LCK at 10 uM using poly[Glu:Tyr] (4:1) as substrate by [gamma-33P]-ATP assay relative to control; method in brief: as §1
[19] = target: Serine/threonine-protein kinase 26 (Homo sapiens) (UniProt Q9P289); experiment: Inhibition of human MST4 at 10 uM using MBP as substrate by [gamma-33P]-ATP assay relative to control; method in brief: as §1
[20] = target: Vascular endothelial growth factor receptor 1 (Homo sapiens) (UniProt P17948); experiment: Inhibition of human FLT1 at 10 uM using poly[Glu:Tyr] (4:1) as substrate by [gamma-33P]-ATP assay relative to control; method in brief: as §1
[21] = target: Ephrin type-A receptor 1 (Homo sapiens) (UniProt P21709); experiment: Inhibition of human EPHA1 at 10 uM using poly[Glu:Tyr] (4:1) as substrate by [gamma-33P]-ATP assay relative to control; method in brief: as §1
[22] = target: Tyrosine-protein kinase receptor TYRO3 (Homo sapiens, UniProt Q06418); experiment: Inhibition of human TYRO3 using poly[Glu:Tyr] (4:1) as substrate by [gamma-33P]-ATP assay

Sequence of Ephrin type-A receptor 1 (Homo sapiens) (P21709 whole entry): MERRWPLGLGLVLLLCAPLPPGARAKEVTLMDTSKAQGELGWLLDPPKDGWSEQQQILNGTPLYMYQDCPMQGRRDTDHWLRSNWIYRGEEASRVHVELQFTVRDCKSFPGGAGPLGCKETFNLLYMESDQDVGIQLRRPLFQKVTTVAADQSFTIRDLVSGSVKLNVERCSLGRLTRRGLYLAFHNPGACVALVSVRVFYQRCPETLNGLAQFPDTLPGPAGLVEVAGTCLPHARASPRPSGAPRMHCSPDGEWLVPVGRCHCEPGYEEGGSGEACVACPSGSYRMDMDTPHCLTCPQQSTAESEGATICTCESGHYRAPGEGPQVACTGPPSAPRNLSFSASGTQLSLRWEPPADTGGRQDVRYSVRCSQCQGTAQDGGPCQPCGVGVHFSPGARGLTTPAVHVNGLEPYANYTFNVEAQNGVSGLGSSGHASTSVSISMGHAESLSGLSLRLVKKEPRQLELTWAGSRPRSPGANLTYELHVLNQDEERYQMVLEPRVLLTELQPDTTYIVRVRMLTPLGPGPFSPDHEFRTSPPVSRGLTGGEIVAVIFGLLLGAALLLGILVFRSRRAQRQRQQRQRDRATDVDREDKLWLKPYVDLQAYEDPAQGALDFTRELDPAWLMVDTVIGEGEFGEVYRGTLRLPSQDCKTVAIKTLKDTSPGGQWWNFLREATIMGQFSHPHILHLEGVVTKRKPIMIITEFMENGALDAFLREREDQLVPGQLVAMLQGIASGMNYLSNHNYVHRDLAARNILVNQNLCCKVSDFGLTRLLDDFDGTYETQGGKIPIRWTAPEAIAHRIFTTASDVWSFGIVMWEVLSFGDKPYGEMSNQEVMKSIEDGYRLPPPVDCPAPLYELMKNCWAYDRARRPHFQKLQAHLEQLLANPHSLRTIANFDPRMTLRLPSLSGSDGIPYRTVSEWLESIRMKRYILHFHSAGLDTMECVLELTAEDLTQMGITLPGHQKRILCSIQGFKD
Sequence of Aurora kinase A (Homo sapiens) (O14965 whole entry): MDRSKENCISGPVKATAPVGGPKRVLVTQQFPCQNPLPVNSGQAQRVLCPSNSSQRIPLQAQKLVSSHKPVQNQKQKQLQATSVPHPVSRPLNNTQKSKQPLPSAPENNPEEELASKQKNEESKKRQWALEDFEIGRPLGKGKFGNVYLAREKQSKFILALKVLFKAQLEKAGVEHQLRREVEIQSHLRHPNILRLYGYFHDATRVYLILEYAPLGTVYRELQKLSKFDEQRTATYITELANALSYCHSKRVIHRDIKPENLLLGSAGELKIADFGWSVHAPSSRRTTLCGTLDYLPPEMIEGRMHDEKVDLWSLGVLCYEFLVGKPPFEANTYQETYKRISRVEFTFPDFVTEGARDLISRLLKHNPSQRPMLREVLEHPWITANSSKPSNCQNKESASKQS
Sequence of Epidermal growth factor receptor (Homo sapiens) (P00533 whole entry): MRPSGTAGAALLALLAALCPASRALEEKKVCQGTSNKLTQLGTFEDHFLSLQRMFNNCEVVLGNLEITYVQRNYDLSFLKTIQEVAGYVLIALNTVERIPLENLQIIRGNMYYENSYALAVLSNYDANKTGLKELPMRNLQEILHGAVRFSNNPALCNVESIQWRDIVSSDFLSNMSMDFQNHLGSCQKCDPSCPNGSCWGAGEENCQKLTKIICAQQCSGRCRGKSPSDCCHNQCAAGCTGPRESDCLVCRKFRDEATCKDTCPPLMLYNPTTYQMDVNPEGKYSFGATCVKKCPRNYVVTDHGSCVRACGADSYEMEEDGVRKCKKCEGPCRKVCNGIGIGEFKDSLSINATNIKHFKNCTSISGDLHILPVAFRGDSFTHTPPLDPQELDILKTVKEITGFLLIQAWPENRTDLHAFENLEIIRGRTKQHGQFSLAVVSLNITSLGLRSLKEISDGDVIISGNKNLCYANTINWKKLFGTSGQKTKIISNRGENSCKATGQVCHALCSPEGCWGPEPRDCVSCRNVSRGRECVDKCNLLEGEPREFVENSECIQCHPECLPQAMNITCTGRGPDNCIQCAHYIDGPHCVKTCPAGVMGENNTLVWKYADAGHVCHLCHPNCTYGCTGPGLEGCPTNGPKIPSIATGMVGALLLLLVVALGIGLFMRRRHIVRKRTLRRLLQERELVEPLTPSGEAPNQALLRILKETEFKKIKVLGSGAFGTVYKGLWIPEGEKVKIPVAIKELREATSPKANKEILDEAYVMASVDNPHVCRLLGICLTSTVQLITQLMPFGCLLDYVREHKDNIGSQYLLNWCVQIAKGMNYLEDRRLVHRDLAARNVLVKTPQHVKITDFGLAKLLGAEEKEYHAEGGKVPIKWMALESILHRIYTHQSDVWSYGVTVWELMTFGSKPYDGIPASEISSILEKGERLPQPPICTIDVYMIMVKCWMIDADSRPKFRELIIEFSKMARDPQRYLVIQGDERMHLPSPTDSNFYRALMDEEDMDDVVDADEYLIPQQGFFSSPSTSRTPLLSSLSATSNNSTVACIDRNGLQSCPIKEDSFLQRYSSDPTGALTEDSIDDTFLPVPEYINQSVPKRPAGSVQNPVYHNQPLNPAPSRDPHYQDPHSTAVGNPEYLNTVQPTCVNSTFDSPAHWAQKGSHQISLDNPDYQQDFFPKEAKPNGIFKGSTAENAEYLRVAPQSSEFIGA
Sequence of Angiopoietin-1 receptor (Homo sapiens) (Q02763 whole entry): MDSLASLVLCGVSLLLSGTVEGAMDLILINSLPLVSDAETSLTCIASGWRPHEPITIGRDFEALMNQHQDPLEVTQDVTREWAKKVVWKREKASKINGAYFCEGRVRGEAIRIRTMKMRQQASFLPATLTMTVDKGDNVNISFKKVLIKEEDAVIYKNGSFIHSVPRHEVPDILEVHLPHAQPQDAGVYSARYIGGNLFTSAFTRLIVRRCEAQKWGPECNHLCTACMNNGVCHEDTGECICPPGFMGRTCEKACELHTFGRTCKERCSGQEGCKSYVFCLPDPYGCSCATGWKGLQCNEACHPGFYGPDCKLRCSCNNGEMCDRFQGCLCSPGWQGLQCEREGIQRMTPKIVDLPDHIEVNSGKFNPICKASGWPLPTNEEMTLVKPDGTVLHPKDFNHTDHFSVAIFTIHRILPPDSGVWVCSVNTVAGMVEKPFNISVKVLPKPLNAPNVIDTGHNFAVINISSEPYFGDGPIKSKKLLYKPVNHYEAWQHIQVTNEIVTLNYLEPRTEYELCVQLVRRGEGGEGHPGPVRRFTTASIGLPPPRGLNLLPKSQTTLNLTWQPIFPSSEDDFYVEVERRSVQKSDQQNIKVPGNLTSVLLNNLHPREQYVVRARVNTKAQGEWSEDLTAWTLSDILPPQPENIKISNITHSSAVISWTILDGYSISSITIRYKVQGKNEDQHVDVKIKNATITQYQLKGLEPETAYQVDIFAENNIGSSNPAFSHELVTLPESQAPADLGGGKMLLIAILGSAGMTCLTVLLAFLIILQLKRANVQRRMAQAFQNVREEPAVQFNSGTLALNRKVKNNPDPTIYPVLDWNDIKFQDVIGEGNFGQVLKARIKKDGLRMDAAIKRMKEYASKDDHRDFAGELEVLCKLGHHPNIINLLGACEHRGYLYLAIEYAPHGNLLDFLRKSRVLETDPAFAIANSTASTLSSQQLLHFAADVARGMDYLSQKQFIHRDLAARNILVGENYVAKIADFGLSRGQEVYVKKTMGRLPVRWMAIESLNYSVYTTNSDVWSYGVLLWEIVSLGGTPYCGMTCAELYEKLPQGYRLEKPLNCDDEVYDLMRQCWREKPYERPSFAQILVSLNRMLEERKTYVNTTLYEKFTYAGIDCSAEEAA
Sequence of Macrophage-stimulating protein receptor (Homo sapiens) (Q04912 25-304 limits assumed): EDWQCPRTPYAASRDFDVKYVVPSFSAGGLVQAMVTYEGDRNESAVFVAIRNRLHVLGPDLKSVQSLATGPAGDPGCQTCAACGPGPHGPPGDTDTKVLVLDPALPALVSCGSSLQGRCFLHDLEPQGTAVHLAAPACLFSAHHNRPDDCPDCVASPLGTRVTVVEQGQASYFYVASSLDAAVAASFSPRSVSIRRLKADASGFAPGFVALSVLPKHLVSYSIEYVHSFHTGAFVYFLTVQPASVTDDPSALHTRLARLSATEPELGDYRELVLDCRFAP
Sequence of Macrophage-stimulating protein receptor (Homo sapiens) (Q04912 310-1400 limits assumed): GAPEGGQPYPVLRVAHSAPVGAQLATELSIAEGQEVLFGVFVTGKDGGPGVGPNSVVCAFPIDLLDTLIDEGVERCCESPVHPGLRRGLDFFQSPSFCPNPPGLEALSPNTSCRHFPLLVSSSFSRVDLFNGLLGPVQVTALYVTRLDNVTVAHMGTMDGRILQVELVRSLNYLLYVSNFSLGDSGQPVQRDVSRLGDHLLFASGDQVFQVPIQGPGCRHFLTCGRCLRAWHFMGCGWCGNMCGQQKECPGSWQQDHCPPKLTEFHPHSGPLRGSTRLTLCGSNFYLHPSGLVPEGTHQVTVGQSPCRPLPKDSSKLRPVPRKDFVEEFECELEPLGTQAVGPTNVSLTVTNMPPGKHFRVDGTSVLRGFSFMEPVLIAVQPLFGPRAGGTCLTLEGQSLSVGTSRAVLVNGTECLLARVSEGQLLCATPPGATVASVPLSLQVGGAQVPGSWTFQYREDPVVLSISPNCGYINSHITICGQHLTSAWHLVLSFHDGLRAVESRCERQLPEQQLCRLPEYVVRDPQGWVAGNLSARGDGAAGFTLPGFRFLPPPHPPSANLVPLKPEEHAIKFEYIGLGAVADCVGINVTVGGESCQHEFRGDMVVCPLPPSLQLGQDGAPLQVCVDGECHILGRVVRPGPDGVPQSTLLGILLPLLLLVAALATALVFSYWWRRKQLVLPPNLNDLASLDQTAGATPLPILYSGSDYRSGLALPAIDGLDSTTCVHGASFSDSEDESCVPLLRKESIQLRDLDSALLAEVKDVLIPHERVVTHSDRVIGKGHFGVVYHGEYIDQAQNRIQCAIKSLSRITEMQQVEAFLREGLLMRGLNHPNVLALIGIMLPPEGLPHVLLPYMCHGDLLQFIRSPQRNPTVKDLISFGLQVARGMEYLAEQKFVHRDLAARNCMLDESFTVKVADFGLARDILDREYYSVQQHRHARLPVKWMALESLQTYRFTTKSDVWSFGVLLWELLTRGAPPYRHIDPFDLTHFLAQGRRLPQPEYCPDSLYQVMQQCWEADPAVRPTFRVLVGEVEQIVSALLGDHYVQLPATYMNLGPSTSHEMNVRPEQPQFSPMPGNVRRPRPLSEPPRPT

**Q.** `CC(=O)N1CCN(c2ccc(Nc3ncc(C(F)(F)F)c(N4Cc5cccc(N(C)S(C)(=O)=O)c5C4)n3)cc2)CC1` was tested. Which GI50 (OVCAR-3) did it give?
**A.** Its GI50 is 970 nM.

**Q.** And the inhibition [1]?
**A.** The inhibition was 83.8%.

**Q.** And the inhibition [2]?
**A.** Its inhibition is 3.6%.

**Q.** What about the inhibition [3] of the same compound?
**A.** The inhibition was 6.7%.

**Q.** What about the inhibition [4] of the same compound?
**A.** The inhibition was 65.4%.

**Q.** What about the inhibition [5] of the same compound?
**A.** The inhibition was 66.6%.

**Q.** And the inhibition [6]?
**A.** The inhibition was 62.2%.

**Q.** And the inhibition [7]?
**A.** Its inhibition is 17.9%.

**Q.** What about the GI50 (HT-1080) of the same compound?
**A.** The GI50 was 1800 nM.

**Q.** What about the inhibition [8] of the same compound?
**A.** Its inhibition is -2.5%.

**Q.** And the inhibition [9]?
**A.** Its inhibition is 2%.

**Q.** And the inhibition [10]?
**A.** The inhibition was 92.1%.

**Q.** And the inhibition [11]?
**A.** Its inhibition is 88.2%.

**Q.** What about the inhibition [12] of the same compound?
**A.** The inhibition was -4%.

**Q.** What about the GI50 (A549) of the same compound?
**A.** Its GI50 is 1300 nM.

**Q.** What about the inhibition [13] of the same compound?
**A.** The inhibition was 19.3%.

**Q.** And the inhibition [14]?
**A.** The inhibition was 40.1%.

**Q.** What about the inhibition [15] of the same compound?
**A.** Its inhibition is 90.6%.

**Q.** And the GI50 (NOMO-1)?
**A.** Its GI50 is 3800 nM.

**Q.** What about the GI50 (A-375) of the same compound?
**A.** Its GI50 is 1000 nM.

**Q.** And the IC50 [16]?
**A.** Its IC50 is 4.6 nM.

**Q.** What about the inhibition [17] of the same compound?
**A.** Its inhibition is 95.3%.

**Q.** What about the inhibition [18] of the same compound?
**A.** Its inhibition is 84.1%.

**Q.** What about the inhibition [19] of the same compound?
**A.** The inhibition was 25.3%.

**Q.** What about the inhibition [20] of the same compound?
**A.** Its inhibition is 49%.

**Q.** And the inhibition [21]?
**A.** Its inhibition is 13.1%.

**Q.** And the IC50 [22]?
**A.** The IC50 was 50 nM.
